Source: ChEMBL document CHEMBL1156597, “Structure-activity relationship of kahalalide F synthetic analogues” (J Med Chem, 2008)

How the values were obtained:
[1] = tested on: DU-145; test: Cytotoxicity against human DU145 cells after 48 hrs by SRB assay; assay type: functional, cell-based; settings: Homo sapiens, DU-145, 48 h
Summary of the method: (§1)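 Cells grown in RPMI 1640 with 10% FBS and penicillin/streptomycin at 37 °C and 5% CO₂, trypsinized, then seeded at 5 × 10³/well. After 18 h drug-free attachment, samples in DMSO/EtOH/PBS (0.5:0.5:99) were added for 48 h continuous exposure. Cells were fixed with cold TCA (1 h, 4 °C) and stained with SRB (10 min). Tris-solubilized stain read at 490 nm. Triplicate wells, mean ± SD; GI₅₀ derived.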

[2] = tested on: A549; test: Cytotoxicity against human A549 cells after 48 hrs by SRB assay; assay type: functional, cell-based; settings: Homo sapiens, A549, 48 h; summary of the method: as §1
[3] = tested on: HT-29; test: Cytotoxicity against human HT29 cells after 48 hrs by SRB assay; assay type: functional, cell-based; settings: Homo sapiens, HT-29, 48 h; summary of the method: as §1
[4] = tested on: SK-MEL-28; test: Cytotoxicity against human SK-MEL-28 cells
[5] = tested on: SK-MEL-28; test: Cytotoxicity against human SK-MEL-28 cells after 48 hrs by SRB assay; assay type: functional, cell-based; settings: Homo sapiens, SK-MEL-28, 48 h; summary of the method: as §1
[6] = tested on: DU-145; test: Cytotoxicity against human DU145 cells

C/C=C1\NC(=O)[C@H](Cc2ccccc2)NC(=O)[C@@H](C(C)C)NC(=O)[C@@H]([C@H](C)CC)NC(=O)[C@H](NC(=O)[C@H](NC(=O)[C@H](CCCN)NC(=O)[C@H]2CCCN2C(=O)[C@H](NC(=O)[C@@H](NC(=O)[C@@H](NC(=O)[C@H](NC(=O)CCCN(C)C)C(C)C)[C@@H](C)O)C(C)C)C(C)C)[C@H](C)CC)[C@H](C)OC(=O)[C@H](C(C)C)NC1=O
IC50 [1]: 6.77 µM | IC50 [2]: 6.77 µM | IC50 [3]: 6.77 µM | IC50 [4]: 6.77 µM

C/C=C1\NC(=O)[C@H](Cc2ccccc2)NC(=O)[C@@H](C(C)C)NC(=O)[C@@H]([C@H](C)CC)NC(=O)[C@H](NC(=O)[C@H](NC(=O)CCCC(C)C)[C@H](C)CC)[C@H](C)OC(=O)[C@H](C(C)C)NC1=O
IC50 [5]: 11.5 µM | IC50 [2]: 11.5 µM | IC50 [3]: 11.5 µM | IC50 [6]: 11.5 µM

C/C=C1\NC(=O)[C@H](Cc2ccccc2)NC(=O)[C@@H](C(C)C)NC(=O)[C@@H]([C@H](C)CC)NC(=O)[C@H](NC(=O)[C@H](NC(=O)[C@@H](NC(=O)[C@@H](NC(=O)[C@H](NC(=O)CCCC(C)C)C(C)C)[C@@H](C)O)C(C)C)[C@H](C)CC)[C@H](C)OC(=O)[C@H](C(C)C)NC1=O
IC50 [1]: 4.3 µM | IC50 [2]: 4.3 µM | IC50 [3]: 4.3 µM | IC50 [4]: 4.3 µM

CC[C@@H](C)[C@@H](NC(=O)[C@H](CCCN)NC(=O)[C@H]1CCCN1C(=O)[C@H](NC(=O)[C@@H](NC(=O)[C@@H](NC(=O)[C@H](NC(=O)CCCC(C)C)C(C)C)[C@@H](C)O)C(C)C)C(C)C)C(=O)N[C@H]1C(=O)N[C@H]([C@H](C)CC)C(=O)N[C@H](C(C)C)C(=O)N[C@@H](Cc2ccccc2)C(=O)N[C@H]([C@@H](C)O)C(=O)N[C@@H](C(C)C)C(=O)O[C@H]1C
IC50 [5]: 11.7 µM | IC50 [2]: 11.5 µM | IC50 [3]: 8.52 µM | IC50 [6]: 18.4 µM

C/C=C1\NC(=O)[C@H](Cc2ccccc2)NC(=O)[C@@H](C(C)C)NC(=O)[C@@H]([C@H](C)CC)NC(=O)[C@H](NC(=O)[C@H](NC(=O)[C@H](CCCN)NC(=O)[C@H]2CCCN2C(=O)[C@@H](NC(=O)[C@H](NC(=O)[C@@H](NC(=O)[C@H](NC(=O)CCCC(C)C)C(C)C)[C@@H](C)O)C(C)C)C(C)C)[C@H](C)CC)[C@H](C)OC(=O)[C@H](C(C)C)NC1=O
IC50 [1]: 3.39 µM | IC50 [2]: 3.39 µM | IC50 [3]: 3.39 µM | IC50 [4]: 3.39 µM

C/C=C1\NC(=O)[C@H](Cc2ccccc2)NC(=O)[C@@H](C(C)C)NC(=O)[C@@H]([C@H](C)CC)NC(=O)[C@H](NC(=O)[C@H](NC(=O)[C@@H](NC(=O)[C@H](NC(=O)CCCC(C)C)C(C)C)[C@@H](C)O)[C@H](C)CC)[C@H](C)OC(=O)[C@H](C(C)C)NC1=O
IC50 [1]: 9.36 µM | IC50 [2]: 9.36 µM | IC50 [3]: 9.36 µM | IC50 [4]: 9.36 µM
